Target: T1, Prostaglandin D2 receptor 2 (Homo sapiens, UniProt Q9Y5Y4)
T1 sequence (Q9Y5Y4 whole entry): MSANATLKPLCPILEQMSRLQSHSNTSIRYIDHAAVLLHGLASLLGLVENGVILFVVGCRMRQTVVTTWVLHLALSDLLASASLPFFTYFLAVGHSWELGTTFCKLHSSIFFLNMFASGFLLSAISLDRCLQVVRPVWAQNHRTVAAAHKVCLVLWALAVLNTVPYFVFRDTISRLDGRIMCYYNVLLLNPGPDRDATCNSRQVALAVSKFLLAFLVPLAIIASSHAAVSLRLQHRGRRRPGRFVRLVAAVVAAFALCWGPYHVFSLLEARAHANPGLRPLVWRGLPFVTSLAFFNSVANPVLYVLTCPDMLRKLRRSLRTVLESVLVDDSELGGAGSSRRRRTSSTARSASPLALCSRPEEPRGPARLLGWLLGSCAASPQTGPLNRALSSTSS
Experiment: Displacement of [3H]PGD2 from human CRTH2 expressed in chinese hamster CHO cells by liquid scintillation counting
Type: cell-based
Method in brief: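 Scintillation proximity competition assay: 2–5 μg human CRTH2 cell membranes, 1.5 nM [3H]PGD2, WGA-SPA beads, 10 mM HEPES/KOH pH 7.4, 10 mM MnCl2, protease inhibitors, 1% DMSO; 90 min, room temperature, shaking. Nonspecific binding defined with 1 μM PGD2. Ki by Cheng–Prusoff, mean of ≥3 independent dose–response experiments.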

| SMILES | Ki [nM] |
| --- | --- |
| CN(C)C(=O)c1cccc(C#Cc2cc(Cl)ccc2OCC(=O)O)c1 | 52 |
| Cc1ccc(S(=O)(=O)CCO)cc1C#Cc1cc(Cl)ccc1OCC(=O)O | 19 |
| O=C(O)COc1ccc(Cl)cc1C#Cc1ccccc1F | 47 |
| Cc1ccc(S(=O)(=O)C(C)C)cc1C#Cc1cc(Cl)ccc1OCC(=O)O | 6 |
| O=C(O)COc1ccc(Cl)cc1C#Cc1cc(CO)ccc1F | 73 |
| COC1(C)c2ccc(C#Cc3cc(Cl)ccc3OCC(=O)O)cc2S(=O)(=O)C1(C)C (configuration not stated) | 25 |
| CN(c1cncc(C#Cc2cc(Cl)ccc2OCC(=O)O)c1)S(C)(=O)=O | 378 |
| CCN(CC)C(=O)c1ccc(C#Cc2cc(Cl)ccc2OCC(=O)O)cc1S(=O)(=O)C(C)C | 46 |
| CN(C)C(=O)c1ccc(C#Cc2cc(Cl)ccc2OCC(=O)O)cc1 | 55 |
| COc1ccccc1C#Cc1cc(Cl)ccc1OCC(=O)O | 190 |
| CC1(C)C(=O)c2ccc(C#Cc3cc(Cl)ccc3OCC(=O)O)cc2S1(=O)=O | 31 |
| CS(=O)(=O)c1cc(C#Cc2cc(Cl)ccc2OCC(=O)O)ccc1-c1cccc(Cl)c1 | 16 |
| CCN(CC)S(=O)(=O)c1ccc(C)c(C#Cc2cc(Cl)ccc2OCC(=O)O)c1 | 3.4 |
| Cc1ccncc1C#Cc1cc(Cl)ccc1OCC(=O)O | 25 |
| CNS(=O)(=O)c1ccc(C)c(C#Cc2cc(Cl)ccc2OCC(=O)O)c1 | 10 |
| CC(C)Cc1ccncc1C#Cc1cc(Cl)ccc1OCC(=O)O | 4.9 |
| Cc1ccc(S(=O)(=O)Cc2ccccc2)cc1C#Cc1cc(Cl)ccc1OCC(=O)O | 5 |
| O=C(O)COc1ccc(Cl)cc1C#Cc1cncc(S(=O)(=O)N2CCOCC2)c1 | 41 |
| CCN(Cc1cc(-c2ccc(OC)cn2)ccc1-c1cc(CC(=O)O)ccc1OC)C(=O)C1CC1 | 5 |
| Cc1ccc(S(=O)(=O)N(C)CCCN(C)C)cc1C#Cc1cc(Cl)ccc1OCC(=O)O | 287 |
| CCCS(=O)(=O)c1ccc(C)c(C#Cc2cc(Cl)ccc2OC(CC)C(=O)O)c1 (configuration not stated) | 30 |

| SMILES | Ki [nM] |
| --- | --- |
| Cc1ccc(S(=O)(=O)N2CCCCC2)cc1C#Cc1cc(Cl)ccc1OCC(=O)O | 5 |
| Cc1ccc(S(=O)(=O)CC(C)C)cc1C#Cc1cc(Cl)ccc1OCC(=O)O | 3 |
| O=C(O)COc1cc(F)ccc1C#Cc1ccccc1Cl | 4780 |
| Cc1cc[n+]([O-])cc1C#Cc1cc(Cl)ccc1OCC(=O)O | 17 |
| CCCS(=O)(=O)c1cccc(C#Cc2cc(-c3sc(C)nc3C)ccc2OCC(=O)O)c1 | 54 |
| COC1c2ccc(C#Cc3cc(Cl)ccc3OCC(=O)O)cc2S(=O)(=O)C1(C)C (configuration not stated) | 21 |
| CCCS(=O)(=O)c1cccc(C#Cc2c(Cl)cccc2OCC(=O)O)c1 | 55 |
| CCCS(=O)(=O)c1cccc(C#Cc2c(OCC(=O)O)ccc3ccccc23)c1 | 44 |
| CS(=O)(=O)c1cc(C#Cc2cc(Cl)ccc2OCC(=O)O)ccc1-c1ccccc1 | 5 |
| CC1(C)C(O)c2ccc(C#Cc3cc(Cl)ccc3OCC(=O)O)cc2S1(=O)=O (configuration not stated) | 33 |
| CS(=O)(=O)c1ccc(C#Cc2cc(Cl)ccc2OCC(=O)O)cc1 | 86 |
| CCCS(=O)(=O)c1cccc(C#Cc2cc(-c3ccsc3)ccc2OCC(=O)O)c1 | 18 |
| O=C(O)COc1ccc(Cl)cc1C#Cc1ccccc1C(F)(F)F | 24 |
| CS(=O)(=O)Nc1cncc(C#Cc2cc(Cl)ccc2OCC(=O)O)c1 | 19 |
| O=C(O)COc1ccc(Cl)cc1C#Cc1cccc(S(=O)(=O)CCCO)c1 | 28 |
| COc1cccc(-c2ccc(C#Cc3cc(Cl)ccc3OCC(=O)O)cc2S(C)(=O)=O)c1 | 8 |
| Cc1ccc(S(=O)(=O)N2CCN(C)CC2)cc1C#Cc1cc(Cl)ccc1OCC(=O)O | 21 |
| CCCS(=O)(=O)c1cccc(C#Cc2cc(-c3cccs3)ccc2OCC(=O)O)c1 | 12 |
| CS(=O)(=O)c1cc(C#Cc2cc(Cl)ccc2OCC(=O)O)ccc1-c1ccc(Cl)cc1 | 14 |
| CC1(O)c2ccc(C#Cc3cc(Cl)ccc3OCC(=O)O)cc2S(=O)(=O)C1(C)C (configuration not stated) | 28 |
| Cc1ccc(S(=O)(=O)CCc2ccccc2)cc1C#Cc1cc(Cl)ccc1OCC(=O)O | 7 |

Source: ChEMBL document CHEMBL1914440, “Discovery of potent, selective, and orally bioavailable alkynylphenoxyacetic acid CRTH2 (DP2) receptor antagonists for the treatment of allergic inflammatory diseases” (J Med Chem, 2011)
